{
  "source": "ChEMBL document CHEMBL5143669",
  "about": "“Stapled peptides as scaffolds for developing radiotracers for intracellular targets: Preliminary evaluation of a radioiodinated MDM2-binding stapled peptide in the SJSA-1 osteosarcoma model” (Bioorg Med Chem Lett, 2022)",
  "key": {"[1]": {"target": "T1, E3 ubiquitin-protein ligase Mdm2 (Homo sapiens, UniProt Q00987)", "T1 sequence (Q00987 whole entry)": "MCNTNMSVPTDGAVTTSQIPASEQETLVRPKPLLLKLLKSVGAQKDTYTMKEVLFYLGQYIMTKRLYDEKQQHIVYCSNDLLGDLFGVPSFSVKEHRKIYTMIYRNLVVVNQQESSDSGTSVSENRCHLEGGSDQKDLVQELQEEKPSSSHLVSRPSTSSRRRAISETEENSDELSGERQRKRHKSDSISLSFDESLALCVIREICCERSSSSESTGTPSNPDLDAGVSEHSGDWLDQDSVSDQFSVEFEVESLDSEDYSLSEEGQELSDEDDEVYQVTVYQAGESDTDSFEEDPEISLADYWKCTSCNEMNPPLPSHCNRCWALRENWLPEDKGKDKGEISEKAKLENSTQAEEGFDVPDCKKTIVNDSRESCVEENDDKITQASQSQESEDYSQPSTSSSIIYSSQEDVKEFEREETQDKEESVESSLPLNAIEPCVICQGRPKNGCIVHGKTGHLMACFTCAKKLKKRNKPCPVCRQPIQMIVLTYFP", "test": "Binding affinity to MDM2 (unknown origin)"}, "[2]": {"target": "T1, E3 ubiquitin-protein ligase Mdm2", "test": "Binding affinity to recombinant human MDM2 by using 5-FAM-PMDM6 by fluorescence polarization based assay"}, "[3]": {"test": "Metabolic stability in athymic mouse plasma assessed as intact labeled peptide level at 3.7 MBq, iv after 4 hrs by RP-HPLC", "assay_type": "ADME, organism-based", "method_in_brief": "(§1)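 Tumor-free athymic mice were given 131I-labeled peptide via tail vein. Plasma was collected at 2 and 4 h (n = 2 per time) and analysed by RP-HPLC on an RP-18 column with an ethanol/0.05 M sodium acetate pH 5.5 gradient at 1 mL/min; intact fraction taken as percentage of plasma radioactivity.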"}, "[4]": {"test": "Metabolic stability in athymic mouse plasma assessed as intact labeled peptide level at 3.7 MBq, iv after 2 hrs by RP-HPLC", "assay_type": "ADME, organism-based", "method_in_brief": "as §1"}, "[5]": {"test": "Lipophilicity, logD of the compound using n-octanol and phosphate-buffered saline at pH 7.4 by the shake flask method", "assay_type": "physicochemical", "method_in_brief": "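Shake-flask partition of the 125I-labeled peptide between n-octanol and PBS pH 7.4; logD from n = 4.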"}},
  "data": [
    {"smiles": "CC(=O)N[C@@H](CCCCN)C(=O)NCCCCCC(=O)N[C@H](C(=O)N[C@@H](CO)C(=O)N[C@@H](Cc1ccccc1)C(=O)N[C@]1(C)CCCCCC/C=C/CCC[C@@](C)(C(=O)N[C@@H](CCC(=O)O)C(=O)N[C@@H](CC(N)=O)C(=O)N[C@@H](Cc2ccccc2)C(N)=O)NC(=O)[C@H](CC(C)C)NC(=O)[C@H](CC(C)C)NC(=O)[C@H](C)NC(=O)[C@H](Cc2c[nH]c3ccccc23)NC(=O)[C@H](Cc2ccc(O)cc2)NC(=O)[C@H](CCC(=O)O)NC1=O)[C@@H](C)O", "values": [
      {"measurement": "Kd", "setting": "[1]", "result": 15.1, "unit": "nM"},
      {"measurement": "IC50", "setting": "[2]", "result": 2.8, "unit": "nM"}
    ]},
    {"smiles": "CC(=O)NC(CCCCNC(=O)c1cccc([131I])c1)C(=O)NCCCCCC(=O)N[C@H](C(=O)N[C@@H](CO)C(=O)N[C@@H](Cc1ccccc1)C(=O)N[C@@]1(C)CCCCCC/C=C/CCC[C@@](C)(C(=O)N[C@@H](CCC(=O)O)C(=O)N[C@@H](CC(N)=O)C(=O)N[C@@H](Cc2ccccc2)C(N)=O)NC(=O)[C@H](CC(C)C)NC(=O)[C@H](CC(C)C)NC(=O)[C@H](C)NC(=O)[C@H](Cc2c[nH]c3ccccc23)NC(=O)[C@H](Cc2ccc(O)cc2)NC(=O)[C@H](CCC(=O)O)NC1=O)[C@@H](C)O", "note": "(stereo not given in full)", "values": [
      {"measurement": "Stability", "setting": "[3]", "result": 80, "unit": "%"},
      {"measurement": "Stability", "setting": "[4]", "result": 68, "unit": "%"}
    ]},
    {"smiles": "CC(=O)NC(CCCCNC(=O)c1cccc(I)c1)C(=O)NCCCCCC(=O)N[C@H](C(=O)N[C@@H](CO)C(=O)N[C@@H](Cc1ccccc1)C(=O)N[C@@]1(C)CCCCCC/C=C/CCC[C@@](C)(C(=O)N[C@@H](CCC(=O)O)C(=O)N[C@@H](CC(N)=O)C(=O)N[C@@H](Cc2ccccc2)C(N)=O)NC(=O)[C@H](CC(C)C)NC(=O)[C@H](CC(C)C)NC(=O)[C@H](C)NC(=O)[C@H](Cc2c[nH]c3ccccc23)NC(=O)[C@H](Cc2ccc(O)cc2)NC(=O)[C@H](CCC(=O)O)NC1=O)[C@@H](C)O", "note": "(stereo not given in full)", "values": [
      {"measurement": "logD", "setting": "[5]", "result": 1.45}
    ]}
  ]
}
